Test results taken from ChEMBL document CHEMBL2157871, “Identification of a novel and orally available benzimidazole derivative as an NPY Y5 receptor antagonist with in vivo efficacy” (Bioorg Med Chem Lett, 2012).

Tests used:
[1] = molecular target: T1, Neuropeptide Y receptor type 5 (Mus musculus, UniProt O70342); assay: Displacement of [125I]PYY from mouse NPY Y5 receptor
T1 sequence (O70342 whole entry): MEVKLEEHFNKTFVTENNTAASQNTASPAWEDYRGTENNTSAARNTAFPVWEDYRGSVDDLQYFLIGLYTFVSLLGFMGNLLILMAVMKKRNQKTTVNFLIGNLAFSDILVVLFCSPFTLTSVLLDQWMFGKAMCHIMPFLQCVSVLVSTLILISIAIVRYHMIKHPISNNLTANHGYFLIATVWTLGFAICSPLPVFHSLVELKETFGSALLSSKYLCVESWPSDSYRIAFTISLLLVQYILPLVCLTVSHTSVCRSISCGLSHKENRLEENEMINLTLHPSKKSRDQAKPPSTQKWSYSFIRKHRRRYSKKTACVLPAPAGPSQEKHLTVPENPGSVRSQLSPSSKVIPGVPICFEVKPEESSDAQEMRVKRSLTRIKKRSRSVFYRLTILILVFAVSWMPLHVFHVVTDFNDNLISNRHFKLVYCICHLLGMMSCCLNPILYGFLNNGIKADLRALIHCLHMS
Procedure, shortened: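 Competition binding at mouse NPY Y5 receptors with 125I-PYY as ligand. IC50 is the concentration giving 50% inhibition of total specific binding, taken as the mean of two or more independent assays.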

Cytochrome P450 1A2 = molecular target: T2, Cytochrome P450 1A2 (Homo sapiens, UniProt P05177); assay: Inhibition of CYP1A2; assay type: ADME
T2 sequence (P05177 whole entry): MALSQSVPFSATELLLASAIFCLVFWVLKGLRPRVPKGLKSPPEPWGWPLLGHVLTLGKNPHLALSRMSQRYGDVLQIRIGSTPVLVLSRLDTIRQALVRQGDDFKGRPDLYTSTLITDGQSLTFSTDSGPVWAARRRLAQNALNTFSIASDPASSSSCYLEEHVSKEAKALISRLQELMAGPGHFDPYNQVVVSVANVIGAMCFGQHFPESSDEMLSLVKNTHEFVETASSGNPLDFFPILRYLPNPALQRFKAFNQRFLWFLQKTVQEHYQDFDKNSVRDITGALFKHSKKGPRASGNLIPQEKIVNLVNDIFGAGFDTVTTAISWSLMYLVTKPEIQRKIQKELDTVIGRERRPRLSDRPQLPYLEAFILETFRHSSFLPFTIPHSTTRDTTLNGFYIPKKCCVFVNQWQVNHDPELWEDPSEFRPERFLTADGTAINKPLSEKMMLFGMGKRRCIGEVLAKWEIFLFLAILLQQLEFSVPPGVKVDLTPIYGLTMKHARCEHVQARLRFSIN

Cytochrome P450 2C19 = Cytochrome P450 2C19 (Homo sapiens, UniProt P33261); assay: Inhibition of CYP2C19; assay type: ADME
Cytochrome P450 2C9 = Cytochrome P450 2C9 (Homo sapiens, UniProt P11712); assay: Inhibition of CYP2C9; assay type: ADME
Cytochrome P450 2D6 = Cytochrome P450 2D6 (Homo sapiens, UniProt P10635); assay: Inhibition of CYP2D6; assay type: ADME
Cytochrome P450 3A4 = Cytochrome P450 3A4 (Homo sapiens, UniProt P08684); assay: Inhibition of CYP3A4; assay type: ADME
[2] = Kinetic solubility of the compound in 1%DMSO at pH 6.8; assay type: physicochemical; conditions: read-out: Kinetic_solubility
Procedure, shortened: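 Kinetic solubility measured at pH 6.8 from a 1% DMSO solution.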

[3] = Metabolic stability in human liver microsomes assessed as compound remaining after 30 mins; assay type: ADME, Microsome; conditions: read-out: Stability
Procedure, shortened: (§1)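 Human or rat liver microsomes incubated with compound for 30 min. Result given as percent of parent compound remaining.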

[4] = Metabolic stability in rat liver microsomes assessed as compound remaining after 30 mins; assay type: ADME, Microsome; conditions: read-out: Stability; procedure, shortened: as §1
Mus musculus [5] = assay: Antiobesity activity in DIO mouse assessed as decrease in [cPP(1 to 7),NPY(19 to 23),Ala(31),Alb(32),Gln(34)]-induced food intake at 12.5 mg/kg, po administered 1 hr prior to [cPP(1 to 7),NPY(19 to 23),Ala(31),Alb(32),Gln(34)]-induction measured at 2 hrs relative to vehicle-treated control; assay type: functional; set-up: scale not given: the % may be the effect or the level left
Mus musculus [6] = assay: Antiobesity activity in DIO mouse assessed as decrease in [cPP(1 to 7),NPY(19 to 23),Ala(31),Alb(32),Gln(34)]-induced food intake at 12.5 mg/kg, po administered 1 hr prior to [cPP(1 to 7),NPY(19 to 23),Ala(31),Alb(32),Gln(34)]-induction measured at 4 hrs relative to vehicle-treated control; assay type: functional; set-up: scale not given: the % may be the effect or the level left
Procedure, shortened: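 Diet-induced obese mice dosed orally at 12.5 mg/kg 1 h before icv injection of a Y5-selective agonist (0.1 nmol). Cumulative food intake recorded over the following 4 h.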

Cytochrome P450 2C19, sequence (P33261 whole entry): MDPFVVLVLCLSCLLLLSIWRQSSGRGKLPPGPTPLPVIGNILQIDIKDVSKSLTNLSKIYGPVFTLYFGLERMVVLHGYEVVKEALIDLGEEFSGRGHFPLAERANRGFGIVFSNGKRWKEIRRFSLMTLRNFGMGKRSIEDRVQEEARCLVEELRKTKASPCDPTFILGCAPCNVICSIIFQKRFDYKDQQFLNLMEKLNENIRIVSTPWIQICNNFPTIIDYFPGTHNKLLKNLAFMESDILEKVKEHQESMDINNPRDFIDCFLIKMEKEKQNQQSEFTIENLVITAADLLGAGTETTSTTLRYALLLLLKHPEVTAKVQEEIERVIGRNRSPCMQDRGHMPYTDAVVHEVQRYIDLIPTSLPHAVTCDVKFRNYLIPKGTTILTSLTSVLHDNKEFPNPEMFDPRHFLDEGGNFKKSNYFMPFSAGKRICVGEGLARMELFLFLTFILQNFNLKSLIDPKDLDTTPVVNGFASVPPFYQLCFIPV
Cytochrome P450 2D6, sequence (P10635 whole entry): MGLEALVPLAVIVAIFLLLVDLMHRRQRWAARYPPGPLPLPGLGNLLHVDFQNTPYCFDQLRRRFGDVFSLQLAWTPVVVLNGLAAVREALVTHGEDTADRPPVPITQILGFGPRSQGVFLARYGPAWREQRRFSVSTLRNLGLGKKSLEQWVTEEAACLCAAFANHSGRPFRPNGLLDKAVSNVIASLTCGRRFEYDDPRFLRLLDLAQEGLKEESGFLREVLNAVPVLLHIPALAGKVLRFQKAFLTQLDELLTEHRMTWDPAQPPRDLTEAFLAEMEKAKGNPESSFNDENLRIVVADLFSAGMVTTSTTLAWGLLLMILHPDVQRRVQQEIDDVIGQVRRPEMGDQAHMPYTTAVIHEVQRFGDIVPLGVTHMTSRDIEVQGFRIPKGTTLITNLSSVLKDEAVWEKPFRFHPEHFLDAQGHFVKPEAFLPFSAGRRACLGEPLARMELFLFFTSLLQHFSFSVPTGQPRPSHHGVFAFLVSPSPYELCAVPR
Cytochrome P450 2C9, sequence (P11712 whole entry): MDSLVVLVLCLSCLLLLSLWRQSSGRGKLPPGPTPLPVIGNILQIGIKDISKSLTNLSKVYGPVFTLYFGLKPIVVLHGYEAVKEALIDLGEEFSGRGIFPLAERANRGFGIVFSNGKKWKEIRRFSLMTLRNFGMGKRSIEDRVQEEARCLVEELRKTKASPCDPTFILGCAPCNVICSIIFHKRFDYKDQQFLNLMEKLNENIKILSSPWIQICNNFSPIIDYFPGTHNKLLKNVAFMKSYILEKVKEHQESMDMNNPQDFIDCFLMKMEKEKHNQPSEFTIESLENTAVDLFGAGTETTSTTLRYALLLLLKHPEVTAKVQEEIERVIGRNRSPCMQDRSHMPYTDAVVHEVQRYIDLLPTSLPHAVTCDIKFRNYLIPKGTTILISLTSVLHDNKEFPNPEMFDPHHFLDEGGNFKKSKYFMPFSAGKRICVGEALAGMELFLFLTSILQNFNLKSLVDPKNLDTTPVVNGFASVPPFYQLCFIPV
Cytochrome P450 3A4, sequence (P08684 whole entry): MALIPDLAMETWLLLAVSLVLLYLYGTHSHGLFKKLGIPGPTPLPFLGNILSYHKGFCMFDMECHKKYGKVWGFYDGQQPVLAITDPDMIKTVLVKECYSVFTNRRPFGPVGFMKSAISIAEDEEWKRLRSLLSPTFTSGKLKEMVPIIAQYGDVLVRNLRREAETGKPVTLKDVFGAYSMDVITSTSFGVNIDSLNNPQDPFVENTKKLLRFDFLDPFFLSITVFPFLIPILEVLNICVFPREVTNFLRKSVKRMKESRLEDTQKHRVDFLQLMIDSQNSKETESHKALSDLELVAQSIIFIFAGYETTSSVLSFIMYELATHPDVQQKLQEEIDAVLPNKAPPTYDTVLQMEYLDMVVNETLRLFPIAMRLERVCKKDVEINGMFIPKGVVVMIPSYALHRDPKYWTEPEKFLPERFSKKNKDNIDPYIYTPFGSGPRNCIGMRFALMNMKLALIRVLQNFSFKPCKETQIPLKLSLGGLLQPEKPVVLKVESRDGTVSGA

Structure (SMILES) | IC50 [1] [nM] | INH (Cytochrome P450 1A2) [µM] | INH (Cytochrome P450 2C19) [µM] | INH (Cytochrome P450 2C9) [µM] | INH (Cytochrome P450 2D6) [µM] | INH (Cytochrome P450 3A4) [µM] | solubility kinetic [2] | remaining at 0.5 h [3] [%] | remaining at 0.5 h [4] [%] | Activity (Mus musculus [5]) [%] | Activity (Mus musculus [6]) [%]
CCS(=O)(=O)c1ccc2[nH]c(N3CCOC(c4ccc(OC)cc4)C3)nc2c1 (configuration not stated) | 3.03 | > 20 | > 20 | > 20 | > 20 | > 20 | > 50 µM | 81 | 48 | – | –
CCCS(=O)(=O)c1ccc2[nH]c(C3CN(c4ccccc4)CCO3)nc2c1 (configuration not stated) | 15.9 | > 20 | > 20 | > 20 | > 20 | > 20 | > 50 µM | 66.1 | 7.5 | – | –
CCS(=O)(=O)c1ccc2[nH]c(N3CCO[C@H](c4ccccc4)C3)nc2c1 | – | – | – | – | – | – | – | – | – | 67.2 | 71
CCCS(=O)(=O)c1ccc2[nH]c(N3CCNC(c4ccccc4)C3)nc2c1 (configuration not stated) | 6.82 | > 20 | > 20 | > 20 | > 20 | > 20 | > 50 µM | 64.4 | 44 | – | –
CCCS(=O)(=O)c1ccc2nc(N3CCN(C)C(c4ccccc4)C3)[nH]c2c1 (configuration not stated) | 4.99 | > 20 | > 20 | > 20 | > 20 | > 20 | > 50 µM | 21.9 | 21.1 | – | –
CC(C)(C(F)(F)F)S(=O)(=O)c1ccc2nc(N3CCOC(c4ccccc4)C3)[nH]c2c1 (configuration not stated) | 1.43 | 18 | 17 | 11 | 18 | 8.2 | 11.6 µM | 60.2 | 37.8 | – | –
O=S(=O)(CC(F)(F)F)c1ccc2[nH]c(N3CCOC(c4ccccc4)C3)nc2c1 (configuration not stated) | 0.21 | > 20 | > 20 | > 20 | > 20 | 15 | > 50 µM | 85 | 63.5 | – | –
CC(C)S(=O)(=O)c1ccc2nc(N3CCOC(c4ccccc4)C3)[nH]c2c1 (configuration not stated) | 1.33 | 15 | 19 | > 20 | > 20 | 16 | > 50 µM | 87 | 49.5 | – | –
CC(C)(C)S(=O)(=O)c1ccc2[nH]c(N3CCOC(c4ccccc4)C3)nc2c1 (configuration not stated) | 4.27 | > 20 | > 20 | > 20 | > 20 | 14 | 10.7 µM | 78.5 | 56.4 | – | –
CCS(=O)(=O)c1ccc2[nH]c(N3CCOC(c4ccc(Cl)cc4)C3)nc2c1 (configuration not stated) | 0.85 | 9.2 | 9.1 | > 20 | 18 | 13 | 38.1 µM | 94.6 | 87.2 | – | –
CCCS(=O)(=O)c1ccc2nc(N3CCCC(c4ccccc4)C3)[nH]c2c1 (configuration not stated) | 0.29 | > 20 | 12 | 9.4 | 13 | 6.9 | 19.1 µM | 45.2 | 2.2 | – | –
CCCS(=O)(=O)c1ccc2[nH]c(N3CCC(c4ccccc4)C3)nc2c1 (configuration not stated) | 1.01 | > 20 | > 20 | 17 | > 20 | 14 | 15.4 µM | 74.9 | 19.2 | – | –
CCS(=O)(=O)c1ccc2[nH]c(N3CCOC(c4ccc(C)cc4)C3)nc2c1 (configuration not stated) | 0.8 | > 20 | 17 | > 20 | > 20 | > 20 | 21.6 µM | 87.8 | 34 | – | –
O=S(=O)(c1ccc2nc(N3CCOC(c4ccccc4)C3)[nH]c2c1)C(F)(F)F (configuration not stated) | 0.73 | 17 | 1.7 | 4.5 | 5.5 | 2.3 | 3.7 µM | 81.7 | 67.9 | – | –
CCCS(=O)(=O)c1ccc2[nH]c(C3CCOC(c4ccccc4)C3)nc2c1 (mixture of isomers) | 17.2 | > 20 | 20 | > 20 | > 20 | > 20 | > 50 µM | 65 | 74 | – | –
CCCS(=O)(=O)c1ccc2nc(C3CCC(=O)N(c4ccccc4)C3)[nH]c2c1 (configuration not stated) | 193 | > 20 | > 20 | > 20 | > 20 | > 20 | > 50 µM | 81.1 | 62 | – | –
CCCS(=O)(=O)c1ccc2nc(N3CCOC(c4ccccc4)C3)[nH]c2c1 (configuration not stated) | 0.6 | > 20 | 19 | > 20 | > 20 | > 20 | > 50 µM | 77.9 | 45.9 | – | –
CC(C)(C)S(=O)(=O)N[C@H]1CC[C@H](C(=O)Nc2ccc(C(F)(F)F)cn2)CC1 [VELNEPERIT] | 4.6 | – | – | – | – | – | 1.6 µg/mL | – | – | – | –
CCS(=O)(=O)c1ccc2[nH]c(N3CCOC(c4ccc(F)cc4)C3)nc2c1 (configuration not stated) | 1.05 | > 20 | > 20 | > 20 | > 20 | > 20 | > 50 µM | 92.4 | 87.1 | – | –
CCS(=O)(=O)c1ccc2nc(N3CCOC(c4ccccc4)C3)[nH]c2c1 (configuration not stated) | 0.43 | > 20 | > 20 | > 20 | > 20 | > 20 | > 50 µM | 89 | 76.1 | 56 | 42.7
CC(C)CS(=O)(=O)c1ccc2[nH]c(N3CCOC(c4ccccc4)C3)nc2c1 (configuration not stated) | 0.28 | > 20 | > 20 | 17 | > 20 | 9.3 | 43.2 µM | 55.1 | 2.4 | – | –
